≈ marks a conversion by molar mass, not a printed value.
How the values were obtained:
Staphylococcus aureus [1] = test: Antibacterial activity against daptomycin-nonsusceptible Staphylococcus aureus isolate 1285404 by broth microdilution method
Staphylococcus aureus [2] = test: Antibacterial activity against vancomycin-intermediate methicillin-resistant Staphylococcus aureus NRS118 by broth microdilution method; assay type: functional
Summary of the method: (§1)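 VISA and VRSA strains from the NARSA repository were tested separately from the surveillance isolates. MICs by CLSI broth microdilution in frozen trays with serial dilutions. Quality-control strains run in parallel. Susceptibility categories follow CLSI breakpoints, and methicillin resistance was assigned from the oxacillin MIC.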

Streptococcus agalactiae = test: Antibacterial activity against Streptococcus agalactiae clinical isolate by broth microdilution method; assay type: functional
Summary of the method: (§2)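 MIC by CLSI broth microdilution in frozen microtiter trays holding serial dilutions of each agent, prepared from standard laboratory powders. E. faecalis ATCC 29212 and ATCC 51299, S. aureus ATCC 29213 and S. pneumoniae ATCC 49619 run in parallel as quality-control strains. Comparator susceptibility interpreted with CLSI breakpoints.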

Staphylococcus aureus [3] = test: Antibacterial activity against methicillin-resistant Staphylococcus aureus; assay type: functional
Staphylococcus aureus [4] = test: Antibacterial activity against vancomycin-intermediate methicillin-resistant Staphylococcus aureus NRS74 by broth microdilution method; assay type: functional
Summary of the method: as §1

Staphylococcus aureus [5] = test: Antibacterial activity against vancomycin-intermediate methicillin-resistant Staphylococcus aureus NRS1 by broth microdilution method; assay type: functional
Summary of the method: as §1

[6] = tested on: Streptococcus intermedius; test: Antibacterial activity against Streptococcus intermedius clinical isolate by broth microdilution method; assay type: functional
Summary of the method: as §2

[7] = tested on: Streptococcus constellatus; test: Antibacterial activity against Streptococcus constellatus clinical isolate by broth microdilution method; assay type: functional
Summary of the method: as §2

Staphylococcus aureus [8] = test: Antibacterial activity against daptomycin-nonsusceptible Staphylococcus aureus isolate 1171063 by broth microdilution method; assay type: functional
Summary of the method: (§3)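 MICs by CLSI broth microdilution in frozen trays pre-loaded with serial dilutions of each agent. Quality-control strains run in parallel: E. faecalis ATCC 29212 and ATCC 51299, S. aureus ATCC 29213, S. pneumoniae ATCC 49619. Comparator susceptibility categories follow CLSI breakpoints. Methicillin resistance in staphylococci assigned from the oxacillin MIC.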

[9] = Antibacterial activity against Streptococcus sp. Group C clinical isolate by broth microdilution method; assay type: functional
Summary of the method: as §2

Staphylococcus capitis = test: Antibacterial activity against methicillin-susceptible coagulase-negative Staphylococcus capitis clinical isolate by broth microdilution method; assay type: functional
Summary of the method: as §3

Streptococcus equinus = test: Antibacterial activity against Streptococcus bovis clinical isolate by broth microdilution method; assay type: functional
Summary of the method: as §2

Staphylococcus aureus [10] = test: Antibacterial activity against vancomycin-intermediate methicillin-susceptible Staphylococcus aureus NRS56 by broth microdilution method; assay type: functional
Summary of the method: as §1

Staphylococcus aureus [11] = test: Antibacterial activity against vancomycin-, methicillin-resistant Staphylococcus aureus VRS1 by broth microdilution method; assay type: functional
Summary of the method: as §1

Enterococcus faecium [12] = test: Antibacterial activity against linezolid/daptomycin-nonsusceptible vancomycin-resistant Enterococcus faecium clinical isolate by broth microdilution method; assay type: functional
Summary of the method: as §3

Enterococcus faecalis [13] = test: Antibacterial activity against vancomycin-susceptible Enterococcus faecalis clinical isolate by broth microdilution method; assay type: functional
Summary of the method: as §3

Staphylococcus aureus [14] = test: Antibacterial activity against daptomycin-nonsusceptible Staphylococcus aureus isolate 1171055 by broth microdilution method; assay type: functional
Summary of the method: as §3

Staphylococcus aureus [15] = test: Antibacterial activity against vancomycin-intermediate methicillin-resistant Staphylococcus aureus NRS12 by broth microdilution method; assay type: functional
Summary of the method: as §1

Staphylococcus aureus [16] = test: Antibacterial activity against daptomycin-nonsusceptible Staphylococcus aureus isolate 1176127 by broth microdilution method; assay type: functional
Summary of the method: as §3

Enterococcus faecium [17] = test: Antibacterial activity against linezolid/daptomycin-nonsusceptible vancomycin-susceptible Enterococcus faecium clinical isolate by broth microdilution method; assay type: functional
Summary of the method: as §3

Enterococcus = test: Antibacterial activity against vancomycin-susceptible Enterococcus; assay type: functional
Summary of the method: as §2

[18] = tested on: Staphylococcus haemolyticus; test: Antibacterial activity against methicillin-resistant coagulase-negative Staphylococcus haemolyticus clinical isolate by broth microdilution method; assay type: functional
Summary of the method: as §3

Staphylococcus = test: Antibacterial activity against methicillin-resistant coagulase-negative unspeciated Staphylococcus clinical isolate by broth microdilution method; assay type: functional
Summary of the method: as §3

Enterococcus faecalis [19] = test: Antibacterial activity against linezolid/daptomycin-nonsusceptible vancomycin-susceptible Enterococcus faecalis clinical isolate by broth microdilution method; assay type: functional
Summary of the method: as §3

[20] = tested on: Staphylococcus epidermidis; test: Antibacterial activity against methicillin-susceptible coagulase-negative Staphylococcus epidermidis clinical isolate by broth microdilution method; assay type: functional
Summary of the method: as §3

Streptococcus sp. = test: Antibacterial activity against Streptococcus sp. clinical isolate by broth microdilution method; assay type: functional
Summary of the method: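 MIC by CLSI broth microdilution in frozen microtiter trays holding serial dilutions of each agent, prepared from standard laboratory powders. Comparator susceptibility interpreted with CLSI breakpoints.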

Mammaliicoccus sciuri = test: Antibacterial activity against methicillin-susceptible coagulase-negative Staphylococcus sciuri clinical isolate by broth microdilution method; assay type: functional
Summary of the method: as §3

SMILES | MIC50 (Streptococcus agalactiae) | MIC90 (Streptococcus agalactiae) | MIC50 (Staphylococcus aureus [3]) | MIC50 [6] | MIC90 [6] | MIC50 [7] | MIC90 [7] | MIC [9] | MIC50 [9] | MIC90 [9] | MIC50 (Staphylococcus capitis) | MIC90 (Staphylococcus capitis) | MIC50 (Streptococcus equinus) | MIC90 (Streptococcus equinus) | MIC (Staphylococcus aureus [11]) | MIC50 (Enterococcus faecalis [13]) | MIC90 (Enterococcus faecalis [13]) | MIC50 [18] | MIC90 [18] | MIC50 (Staphylococcus) | also measured
CCCCCCCCCCNCCN[C@@]1(C)C[C@H](O[C@H]2[C@H](Oc3c4cc5cc3Oc3ccc(cc3Cl)[C@@H](O)[C@@H](NC(=O)[C@@H](CC(C)C)NC)C(=O)N[C@@H](CC(N)=O)C(=O)N[C@H]5C(=O)N[C@H]3C(=O)N[C@H](C(=O)N[C@H](C(=O)O)c5cc(O)c(CNCP(=O)(O)O)c(O)c5-c5cc3ccc5O)[C@H](O)c3ccc(c(Cl)c3)O4)O[C@H](CO)[C@@H](O)[C@@H]2O)O[C@@H](C)[C@H]1O [TELAVANCIN] | 0.06 µg/mL (≈ 0.0342 µM) | 0.06 µg/mL (≈ 0.0342 µM) | 0.14 µM (≈ 0.246 µg/mL) | 0.03 µg/mL (≈ 0.0171 µM) | 0.12 µg/mL (≈ 0.0684 µM) | 0.03 µg/mL (≈ 0.0171 µM) | 0.12 µg/mL (≈ 0.0684 µM) | 0.03 µg/mL (≈ 0.0171 µM) | 0.03 µg/mL (≈ 0.0171 µM) | 0.06 µg/mL (≈ 0.0342 µM) | 0.25 µg/mL (≈ 0.142 µM) | 0.5 µg/mL (≈ 0.285 µM) | 0.03 µg/mL (≈ 0.0171 µM) | 0.12 µg/mL (≈ 0.0684 µM) | 4 µg/mL (≈ 2.28 µM) | 0.5 µg/mL (≈ 0.285 µM) | 1 µg/mL (≈ 0.57 µM) | 0.25 µg/mL (≈ 0.142 µM) | 0.5 µg/mL (≈ 0.285 µM) | 0.25 µg/mL (≈ 0.142 µM) | MIC (Staphylococcus aureus [1]): 0.25 µg/mL (≈ 0.142 µM); MIC (Staphylococcus aureus [2]): 0.5 µg/mL (≈ 0.285 µM); MIC (Staphylococcus aureus [4]): 1 µg/mL (≈ 0.57 µM); MIC (Staphylococcus aureus [5]): 0.5 µg/mL (≈ 0.285 µM); MIC (Staphylococcus aureus [8]): 0.5 µg/mL (≈ 0.285 µM); MIC (Staphylococcus aureus [10]): 1 µg/mL (≈ 0.57 µM); MIC (Enterococcus faecium [12]): 2 µg/mL (≈ 1.14 µM); MIC (Staphylococcus aureus [14]): 0.5 µg/mL (≈ 0.285 µM); MIC (Staphylococcus aureus [15]): 0.5 µg/mL (≈ 0.285 µM); MIC (Staphylococcus aureus [16]): 0.5 µg/mL (≈ 0.285 µM); MIC (Enterococcus faecium [17]): 0.06 µg/mL (≈ 0.0342 µM); MIC90 (Enterococcus): 1 µg/mL (≈ 0.57 µM); MIC90 (Staphylococcus): 0.5 µg/mL (≈ 0.285 µM); MIC (Enterococcus faecalis [19]): 1 µg/mL (≈ 0.57 µM); MIC50 [20]: 0.25 µg/mL (≈ 0.142 µM); MIC90 [20]: 0.5 µg/mL (≈ 0.285 µM); MIC50 (Streptococcus sp.): 0.03 µg/mL (≈ 0.0171 µM); MIC90 (Streptococcus sp.): 0.12 µg/mL (≈ 0.0684 µM); MIC50 (Mammaliicoccus sciuri): 0.25 µg/mL (≈ 0.142 µM); MIC90 (Mammaliicoccus sciuri): 0.5 µg/mL (≈ 0.285 µM)
CN[C@H](CC(C)C)C(=O)N[C@H]1C(=O)N[C@@H](CC(N)=O)C(=O)N[C@H]2C(=O)N[C@H]3C(=O)N[C@H](C(=O)N[C@H](C(=O)O)c4cc(O)cc(O)c4-c4cc3ccc4O)[C@H](O)c3ccc(c(Cl)c3)Oc3cc2cc(c3O[C@@H]2O[C@H](CO)[C@@H](O)[C@H](O)[C@H]2O[C@H]2C[C@](C)(N)[C@H](O)[C@H](C)O2)Oc2ccc(cc2Cl)[C@H]1O [VANCOMYCIN] | 0.5 µg/mL (≈ 0.345 µM) | 0.5 µg/mL (≈ 0.345 µM) | 0.69 µM (≈ 1 µg/mL) | 0.5 µg/mL (≈ 0.345 µM) | 0.5 µg/mL (≈ 0.345 µM) | 0.5 µg/mL (≈ 0.345 µM) | 0.5 µg/mL (≈ 0.345 µM) | 0.25 µg/mL (≈ 0.173 µM) | 0.25 µg/mL (≈ 0.173 µM) | 0.5 µg/mL (≈ 0.345 µM) | 1 µg/mL (≈ 0.69 µM) | 2 µg/mL (≈ 1.38 µM) | 0.5 µg/mL (≈ 0.345 µM) | 0.5 µg/mL (≈ 0.345 µM) | > 32 µg/mL | 1 µg/mL (≈ 0.69 µM) | 2 µg/mL (≈ 1.38 µM) | 2 µg/mL (≈ 1.38 µM) | 2 µg/mL (≈ 1.38 µM) | 2 µg/mL (≈ 1.38 µM) | MIC90 (Staphylococcus): 2 µg/mL (≈ 1.38 µM); MIC50 [20]: 1 µg/mL (≈ 0.69 µM); MIC90 [20]: 2 µg/mL (≈ 1.38 µM); MIC50 (Streptococcus sp.): 0.5 µg/mL (≈ 0.345 µM); MIC90 (Streptococcus sp.): 0.5 µg/mL (≈ 0.345 µM); MIC50 (Mammaliicoccus sciuri): 1 µg/mL (≈ 0.69 µM); MIC90 (Mammaliicoccus sciuri): 2 µg/mL (≈ 1.38 µM)
